# According to ChEMBL document CHEMBL1140884, “Oligodeoxyribonucleotide-based antagonists for Toll-like receptors 7 and 9” (2009):
# Calls of active or inactive are those of the source. The rule behind the calls is not given here.
# Experiments:
# [1] = target: T1, Toll-like receptor 9 (Mus musculus) (UniProt Q9EQU3); test: Antagonist activity at mouse TLR9 expressed in HEK293 cells assessed as inhibition of 5'-CTATCTGTCGTTCTCTGT-3'-induced NF-kappaB activation by SEAP reporter gene assay; type: functional, cell-based
# T1 sequence (whole entry): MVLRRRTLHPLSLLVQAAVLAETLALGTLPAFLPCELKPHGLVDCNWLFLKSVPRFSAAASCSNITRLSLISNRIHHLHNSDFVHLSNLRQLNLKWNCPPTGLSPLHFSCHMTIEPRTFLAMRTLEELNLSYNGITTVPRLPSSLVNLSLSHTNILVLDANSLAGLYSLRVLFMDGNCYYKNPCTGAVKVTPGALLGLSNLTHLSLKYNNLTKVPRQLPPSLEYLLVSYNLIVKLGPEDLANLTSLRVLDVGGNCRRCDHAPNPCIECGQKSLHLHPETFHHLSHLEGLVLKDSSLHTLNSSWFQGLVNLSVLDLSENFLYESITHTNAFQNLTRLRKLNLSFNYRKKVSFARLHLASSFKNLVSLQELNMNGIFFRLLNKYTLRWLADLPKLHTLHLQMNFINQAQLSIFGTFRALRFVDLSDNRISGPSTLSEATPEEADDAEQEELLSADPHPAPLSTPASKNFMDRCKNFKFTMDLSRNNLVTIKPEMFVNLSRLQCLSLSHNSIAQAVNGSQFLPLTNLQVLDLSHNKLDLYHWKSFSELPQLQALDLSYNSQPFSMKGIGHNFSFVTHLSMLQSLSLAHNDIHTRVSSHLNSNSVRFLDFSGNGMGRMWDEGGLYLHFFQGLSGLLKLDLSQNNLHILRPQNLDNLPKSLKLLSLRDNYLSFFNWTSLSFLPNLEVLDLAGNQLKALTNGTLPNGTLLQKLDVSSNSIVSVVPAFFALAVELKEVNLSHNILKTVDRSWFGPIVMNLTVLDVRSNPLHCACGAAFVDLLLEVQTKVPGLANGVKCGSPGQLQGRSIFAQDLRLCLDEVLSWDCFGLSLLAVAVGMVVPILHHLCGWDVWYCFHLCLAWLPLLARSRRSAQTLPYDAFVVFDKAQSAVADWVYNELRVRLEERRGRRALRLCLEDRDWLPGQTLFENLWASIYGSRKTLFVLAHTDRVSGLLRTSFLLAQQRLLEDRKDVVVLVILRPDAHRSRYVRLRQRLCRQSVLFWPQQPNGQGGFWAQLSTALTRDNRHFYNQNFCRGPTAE
# How it was run: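 Mouse TLR9-HEK293 cells were transfected with a SEAP reporter for 6 h. They were then stimulated for 18 h with agonist (0.25 or 0.5 µg/mL) plus increasing antagonist concentrations or set agonist:antagonist ratios. Quanti-Blue read-out, reported as % NF-κB activity with agonist alone as 100%.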
# [2] = test system: PBMC; test: Inhibition of 5'-TCTGTCRTTCT-X-TCTTRCTGTCT-5'-induced human PBMC proliferation treated 72 hrs before induction; type: functional, cell-based
# [3] = target: T1, Toll-like receptor 9 (Mus musculus); test: Agonist activity at mouse TLR9 expressed in HEK293 cells assessed as activation of NF-kappaB at 10 ug/mL by SEAP reporter gene assay; type: functional, cell-based
# How it was run: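 HEK293 cells stably expressing mouse TLR9 were transiently transfected with a SEAP reporter for 6 h. Compounds were added at 10 µg/mL for 18 h. SEAP was read with Quanti-Blue substrate and expressed as fold change in NF-κB activity.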
# [4] = test system: Mus musculus; test: Inhibition of 5'-TCTGACRTTCT-X-TCTTRCAGTCT-3'-induced IL12 production in C57BL/6 mouse pretreated before up to 48 hrs of induction at 10 mg/kg, sc; type: functional, organism-based; parameters: dose 10 mg/kg
# How it was run: (§1)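 C57BL/6 mice received antagonist or control 10 mg/kg sc, either with TLR9 agonist 0.25 mg/kg sc or up to 48 h before it. Serum IL-12 was measured 2 h after agonist. Two or three independent experiments; mean ± SEM, Student's t test versus PBS.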
# [5] = test system: Mus musculus; test: Inhibition of 5'-TCTGACRTTCT-X-TCTTRCAGTCT-3'-induced IL12 production in C57BL/6 mouse at 10 mg/kg, sc; type: functional, organism-based; parameters: dose 10 mg/kg; how it was run: as §1
# [6] = test system: Mus musculus; test: Induction of IP10 secretion in C57BL/6 mouse at 0.25 mg/kg, sc; type: functional, organism-based; parameters: dose 0.25 mg/kg
# How it was run: (§2)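 Female C57BL/6 mice, 6–8 weeks old (n=3), were injected sc with single compounds at 0.25 or 20 mg/kg. Serum was collected by retro-orbital bleed 2 h later and cytokines were measured by Luminex mouse 20-plex assay.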
# [7] = test system: Mus musculus; test: Induction of cytokine MIG secretion in C57BL/6 mouse at 0.25 mg/kg, sc; type: functional, organism-based; parameters: dose 0.25 mg/kg; how it was run: as §2
# [8] = test system: Mus musculus; test: Induction of IL12 secretion in C57BL/6 mouse at 0.25 mg/kg, sc; type: functional, organism-based; parameters: dose 0.25 mg/kg; how it was run: as §2
# [9] = target: T1, Toll-like receptor 9 (Mus musculus); test: Agonist activity at TLR9 in mouse J774 cells assessed as of NF-kappaB activation; type: functional, cell-based
# How it was run: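 Murine J774 macrophages grown in DMEM with 10% FBS and plated at 5×10^6 cells/well. Nuclear extracts taken 1 h after agonist addition. NF-κB detected by EMSA on native polyacrylamide gels with autoradiography.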
# [10] = test system: Mus musculus; test: Induction of cytokine KC secretion in C57BL/6 mouse at 0.25 mg/kg, sc; type: functional, organism-based; parameters: dose 0.25 mg/kg; how it was run: as §2
# [11] = test system: Mus musculus; test: Induction of IL10 secretion in C57BL/6 mouse at 0.25 mg/kg, sc; type: functional, organism-based; parameters: dose 0.25 mg/kg; how it was run: as §2
# [12] = test system: Mus musculus; test: Induction of IL6 secretion in C57BL/6 mouse at 0.25 mg/kg, sc; type: functional, organism-based; parameters: dose 0.25 mg/kg; how it was run: as §2
# [13] = test system: Mus musculus; test: Induction of cytokine MCP1 secretion in C57BL/6 mouse at 0.25 mg/kg, sc; type: functional, organism-based; parameters: dose 0.25 mg/kg; how it was run: as §2
Structure (SMILES),Activity [1],Activity [2],Activity [3],Activity [4],Activity [5],Activity [6],Activity [7],Activity [8],Activity [9],Activity [10],Activity [11],Activity [12],Activity [13]
CO[C@@H]1[C@H](OP(=O)(S)OC[C@H]2O[C@@H](n3ccc(N)nc3=O)C[C@@H]2OP(=O)(S)OC[C@H]2O[C@@H](n3cnc4c(=O)[nH]c(N)nc43)C[C@@H]2OP(=O)(S)OC[C@H]2O[C@@H](n3cc(C)c(=O)[nH]c3=O)C[C@@H]2OP(=O)(S)OC[C@H]2O[C@@H](n3cc(C)c(=O)[nH]c3=O)C[C@@H]2OP(=O)(S)OC[C@H]2O[C@@H](n3ccc(N)nc3=O)C[C@@H]2OP(=O)(S)OC[C@H]2O[C@@H](n3cc(C)c(=O)[nH]c3=O)C[C@@H]2OP(=O)(S)OC[C@H]2O[C@@H](n3ccc(N)nc3=O)C[C@@H]2OP(=O)(S)OC[C@H]2O[C@@H](n3cc(C)c(=O)[nH]c3=O)C[C@@H]2OP(=O)(S)OC[C@H]2O[C@@H](n3cnc4c(=O)[nH]c(N)nc43)C[C@@H]2OP(=O)(S)OC[C@H]2O[C@@H](n3cc(C)c(=O)[nH]c3=O)C[C@@H]2O)[C@@H](COP(=O)(S)O[C@H]2[C@@H](OC)[C@H](n3cnc4c(=O)[nH]c(N)nc43)O[C@@H]2COP(=O)(S)O[C@H]2C[C@H](n3cc(C)c(=O)[nH]c3=O)O[C@@H]2COP(=O)(S)O[C@H]2C[C@H](n3ccc(N)nc3=O)O[C@@H]2COP(=O)(S)O[C@H]2C[C@H](n3cc(C)c(=O)[nH]c3=O)O[C@@H]2COP(=O)(S)O[C@H]2C[C@H](n3cnc4c(N)ncnc43)O[C@@H]2COP(=O)(S)O[C@H]2C[C@H](n3cc(C)c(=O)[nH]c3=O)O[C@@H]2COP(=O)(S)O[C@@H]2C[C@@H](n3ccc(N)nc3=O)O[C@H]2CO)O[C@H]1n1ccc(=O)[nH]c1=O (stereo not given in full),Active,Active,inactive,,,,,,,,,,
CO[C@@H]1[C@H](OP(=O)(S)OC[C@H]2O[C@@H](n3cnc4c(N)ncnc43)[C@H](OC)[C@@H]2OP(=O)(S)OC[C@H]2O[C@@H](n3ccc(N)nc3=O)C[C@@H]2OP(=O)(S)OC[C@H]2O[C@@H](n3ccc(N)nc3=O)C[C@@H]2OP(=O)(S)OC[C@H]2O[C@@H](n3cc(C)c(=O)[nH]c3=O)C[C@@H]2OP(=O)(S)OC[C@H]2O[C@@H](n3cc(C)c(=O)[nH]c3=O)C[C@@H]2OP(=O)(S)OC[C@H]2O[C@@H](n3ccc(N)nc3=O)C[C@@H]2OP(=O)(S)OC[C@H]2O[C@@H](n3cc(C)c(=O)[nH]c3=O)C[C@@H]2OP(=O)(S)OC[C@H]2O[C@@H](n3ccc(N)nc3=O)C[C@@H]2OP(=O)(S)OC[C@H]2O[C@@H](n3cc(C)c(=O)[nH]c3=O)C[C@@H]2OP(=O)(S)OC[C@H]2O[C@@H](n3cnc4c(=O)[nH]c(N)nc43)C[C@@H]2OP(=O)(S)OC[C@H]2O[C@@H](n3cc(C)c(=O)[nH]c3=O)C[C@@H]2O)[C@@H](COP(=O)(S)O[C@H]2C[C@H](n3cc(C)c(=O)[nH]c3=O)O[C@@H]2COP(=O)(S)O[C@H]2[C@@H](O)[C@H](n3ccc(N)nc3=O)O[C@@H]2COP(=O)(S)O[C@H]2C[C@H](n3cc(C)c(=O)[nH]c3=O)O[C@@H]2COP(=O)(S)O[C@H]2C[C@H](n3cnc4c(N)ncnc43)O[C@@H]2COP(=O)(S)O[C@H]2C[C@H](n3cc(C)c(=O)[nH]c3=O)O[C@@H]2COP(=O)(S)O[C@@H]2C[C@@H](n3ccc(N)nc3=O)O[C@H]2CO)O[C@H]1n1ccc(N)nc1=O (stereo not given in full),,,inactive,inactive,inactive,,,,,,,,
Cc1cn([C@H]2C[C@H](OP(=O)(S)OC[C@H]3O[C@@H](n4ccc(N)nc4=O)C[C@@H]3OP(=O)(S)OC[C@H]3O[C@@H](n4cc(C)c(=O)[nH]c4=O)C[C@@H]3OP(=O)(S)OC[C@H]3O[C@@H](n4cnc5c(=O)[nH]c(N)nc54)C[C@@H]3OP(=O)(S)OC[C@H]3O[C@@H](n4cnc5c(N)ncnc54)C[C@@H]3OP(=O)(S)OC[C@H]3O[C@@H](n4ccc(N)nc4=O)C[C@@H]3OP(=O)(S)OC[C@H]3O[C@@H](n4ccc5c(N)ncnc54)C[C@@H]3OP(=O)(S)OC[C@H]3O[C@@H](n4cc(C)c(=O)[nH]c4=O)C[C@@H]3OP(=O)(S)OC[C@H]3O[C@@H](n4cc(C)c(=O)[nH]c4=O)C[C@@H]3OP(=O)(S)OC[C@H]3O[C@@H](n4ccc(N)nc4=O)C[C@@H]3OP(=O)(S)OC[C@H]3O[C@@H](n4cc(C)c(=O)[nH]c4=O)C[C@@H]3OP(=O)(S)OCC(O)COP(=O)(S)O[C@H]3C[C@H](n4cc(C)c(=O)[nH]c4=O)O[C@@H]3COP(=O)(S)O[C@H]3C[C@H](n4ccc(N)nc4=O)O[C@@H]3COP(=O)(S)O[C@H]3C[C@H](n4cc(C)c(=O)[nH]c4=O)O[C@@H]3COP(=O)(S)O[C@H]3C[C@H](n4cc(C)c(=O)[nH]c4=O)O[C@@H]3COP(=O)(S)O[C@H]3C[C@H](n4ccc5c(=O)[nH]c(N)nc54)O[C@@H]3COP(=O)(S)O[C@H]3C[C@H](n4ccc(N)nc4=O)O[C@@H]3COP(=O)(S)O[C@H]3C[C@H](n4cnc5c(N)ncnc54)O[C@@H]3COP(=O)(S)O[C@H]3C[C@H](n4cnc5c(=O)[nH]c(N)nc54)O[C@@H]3COP(=O)(S)O[C@H]3C[C@H](n4cc(C)c(=O)[nH]c4=O)O[C@@H]3COP(=O)(S)O[C@H]3C[C@H](n4ccc(N)nc4=O)O[C@@H]3COP(=O)(S)O[C@H]3C[C@H](n4cc(C)c(=O)[nH]c4=O)O[C@@H]3CO)[C@@H](CO)O2)c(=O)[nH]c1=O (stereo not given in full),,,Active,,,Active,Active,Active,Active,Active,Active,Active,Active
